According to ChEMBL document CHEMBL3351845, “Synthesis and in vitro stability of amino acid prodrugs of 6-β-naltrexol for microneedle-enhanced transdermal delivery” (Bioorg Med Chem Lett, 2014):

Experiments:
[1] = Stability in pH 5.0 0.3 M acetate buffer assessed as time duration in which 90% produg stability at 1 mg by HPLC method; assay type: physicochemical; details: in vitro
Procedure, shortened: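 Roughly 1 mg prodrug was added to 10 mL of 0.3 M acetate buffer, pH 5.0, thermostated at 32 °C, then vortexed 1 min and filtered through 0.45 μm nylon. Degradation was followed over time by C-8 reversed-phase HPLC with UV at 215 or 278 nm, mobile phase 70:30 ACN:aqueous TFA/octane sulfonate, pH 3.0. t90 is the time to 10% loss; runs in duplicate.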

[2] = Half life in pH 7.4 25 mM HEPES buffered Hank's balanced salt solution at assessed as prodrug hydrolysis 1 mg by HPLC method; assay type: physicochemical; details: buffer
Procedure, shortened: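 About 1 mg prodrug went into 10 mL of 25 mM HEPES-buffered Hanks' balanced salt solution, pH 7.4, held at 37 °C. The mixture was vortexed 1 min and filtered through 0.45 μm nylon. Samples were run by reversed-phase C-8 HPLC with UV at 215 or 278 nm, mobile phase 70:30 ACN:aqueous 0.1% TFA/0.065% octane sulfonate, pH 3.0. Half-life was read from pseudo-first-order hydrolysis; duplicate runs.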

[3] = test system: Plasma; assay: Half life in 50% human plasma in presence of 50% PBS buffer assessed prodrug hydrolysis by HPLC method; assay type: ADME, cell-free
Procedure, shortened: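 Each prodrug was made up as a DMSO stock, and 40.0 μL was added to 760.0 μL of 50% human plasma in 50% PBS (pH 7.4), pre-warmed to 37 °C. Aliquots taken at set times got salicylamide internal standard, were vortexed, centrifuged, dried under N2, and taken up in methanol/0.04% HFBA. Analysis used gradient HPLC on a phenyl column against an eight-point calibration. Kapp came from log(AUC prodrug/AUC IS) versus time; n=3, mean ± SD.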

[4] = Solubility in pH 7.4 25 mM HEPES buffered Hank's balanced salt solution by HPLC method; assay type: physicochemical; details: buffer

Row | SMILES | Time [1] [days] | t1/2 [2] [h] | t1/2 [3] [h] | solubility [4]
1 | NCCC(=O)O[C@@H]1CC[C@@]2(O)[C@H]3Cc4ccc(O)c5c4[C@@]2(CCN3CC2CC2)[C@H]1O5 | 5.6 | 12 | – | –
2 | CC(C)C[C@H](N)C(=O)O[C@@H]1CC[C@@]2(O)[C@H]3Cc4ccc(O)c5c4[C@@]2(CCN3CC2CC2)[C@H]1O5 | 0.9 | – | – | –
3 | CC(C)[C@H](N)C(=O)O[C@@H]1CC[C@@]2(O)[C@H]3Cc4ccc(O)c5c4[C@@]2(CCN3CC2CC2)[C@H]1O5 | 5.2 | 11.5 | 18.2 | –
4 | C[C@H](N)C(=O)O[C@@H]1CC[C@@]2(O)[C@H]3Cc4ccc(O)c5c4[C@@]2(CCN3CC2CC2)[C@H]1O5 | 0.412 | – | – | –
5 | O=C(O[C@@H]1CC[C@@]2(O)[C@H]3Cc4ccc(O)c5c4[C@@]2(CCN3CC2CC2)[C@H]1O5)[C@@H]1CCCN1 | 0.217 | – | – | –
6 | CCC(C)[C@H](N)C(=O)O[C@@H]1CC[C@@]2(O)[C@H]3Cc4ccc(O)c5c4[C@@]2(CCN3CC2CC2)[C@H]1O5 (some centres not stated) | 14 | 22 | 31.2 | Insoluble
